The results in this text go back to ChEMBL document CHEMBL4043179, “Triple reuptake inhibitors: Design, synthesis and structure-activity relationship of benzylpiperidine-tetrazoles” (Bioorg Med Chem, 2017).

Holding throughout (format): cell-based
Assay [1] addresses T1, Sodium-dependent serotonin transporter (Homo sapiens, UniProt P31645). Put plainly: Inhibition of re-uptake of [3H]-5-HT at human SERT at 10 uM expressed in HEK293 cells by liquid scintillation counting.
Target sequence in this assay (P31645 whole entry, looked up): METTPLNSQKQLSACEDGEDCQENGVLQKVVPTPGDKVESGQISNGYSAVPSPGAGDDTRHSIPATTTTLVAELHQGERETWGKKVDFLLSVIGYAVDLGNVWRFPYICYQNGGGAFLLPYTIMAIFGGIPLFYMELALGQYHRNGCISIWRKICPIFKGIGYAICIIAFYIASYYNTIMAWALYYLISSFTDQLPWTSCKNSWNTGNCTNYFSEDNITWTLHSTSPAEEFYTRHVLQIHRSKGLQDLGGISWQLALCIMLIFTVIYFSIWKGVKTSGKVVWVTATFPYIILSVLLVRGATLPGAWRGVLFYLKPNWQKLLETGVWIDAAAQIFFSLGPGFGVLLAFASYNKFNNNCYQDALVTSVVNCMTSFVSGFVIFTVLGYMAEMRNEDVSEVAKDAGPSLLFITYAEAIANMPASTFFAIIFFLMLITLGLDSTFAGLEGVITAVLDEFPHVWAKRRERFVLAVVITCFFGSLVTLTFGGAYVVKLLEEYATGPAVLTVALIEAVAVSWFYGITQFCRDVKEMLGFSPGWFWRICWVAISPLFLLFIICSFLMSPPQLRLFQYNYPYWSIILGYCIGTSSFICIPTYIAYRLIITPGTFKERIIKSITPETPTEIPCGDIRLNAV
Assay [2] concerns the target T2, Sodium-dependent noradrenaline transporter (Homo sapiens, UniProt P23975). Nature of the assay: Inhibition of re-uptake of [3H]-NE at human NET at 10 uM expressed in HEK293 cells by liquid scintillation counting.
Assay [3] concerns the target T3, Sodium-dependent dopamine transporter (Homo sapiens, UniProt Q01959). Nature of the assay: Inhibition of re-uptake of [3H]-DA at human DAT at 10 uM expressed in HEK293 cells by liquid scintillation counting.
The target in assay [4] is T1, Sodium-dependent serotonin transporter. Put plainly: Inhibition of re-uptake of [3H]-5-HT at human SERT expressed in HEK293 cells by liquid scintillation counting.
Target sequence in this assay (P31645 whole entry): as the sequence (P31645 whole entry, looked up) above
For assay [5], the target named is T2, Sodium-dependent noradrenaline transporter. Nature of the assay: Inhibition of re-uptake of [3H]-NE at human NET expressed in HEK293 cells by liquid scintillation counting. An outline of the steps: (§1)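 HEK-293 cells were grown in medium with fetal bovine serum and transfected with human DAT or NET. Uptake of radiolabelled [3H]-DA or [3H]-NE, each at 20 nM in the assay, was measured by liquid scintillation counting. The method follows a literature procedure with slight modification, and reference reuptake inhibitors were run alongside.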

Assay [6] deals with T3, Sodium-dependent dopamine transporter. Put plainly: Inhibition of re-uptake of [3H]-DA at human DAT expressed in HEK293 cells by liquid scintillation counting. In short, it runs like this:
as §1

T2 sequence (P23975 whole entry): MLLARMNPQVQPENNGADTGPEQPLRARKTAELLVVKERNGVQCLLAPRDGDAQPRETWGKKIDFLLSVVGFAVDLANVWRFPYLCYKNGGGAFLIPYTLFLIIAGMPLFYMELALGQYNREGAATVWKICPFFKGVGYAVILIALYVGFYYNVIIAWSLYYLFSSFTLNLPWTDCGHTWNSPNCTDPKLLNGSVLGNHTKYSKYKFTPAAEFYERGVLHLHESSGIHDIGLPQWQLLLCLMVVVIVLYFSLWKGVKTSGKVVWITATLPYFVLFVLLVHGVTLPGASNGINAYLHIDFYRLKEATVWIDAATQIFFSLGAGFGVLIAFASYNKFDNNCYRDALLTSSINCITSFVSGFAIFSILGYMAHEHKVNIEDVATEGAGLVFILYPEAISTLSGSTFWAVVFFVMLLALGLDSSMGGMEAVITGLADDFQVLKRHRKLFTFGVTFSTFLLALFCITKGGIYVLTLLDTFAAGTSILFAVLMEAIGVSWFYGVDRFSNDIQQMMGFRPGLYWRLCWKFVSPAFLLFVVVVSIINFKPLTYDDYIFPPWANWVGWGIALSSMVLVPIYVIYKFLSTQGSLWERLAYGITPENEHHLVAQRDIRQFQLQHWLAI
T3 sequence (Q01959 whole entry): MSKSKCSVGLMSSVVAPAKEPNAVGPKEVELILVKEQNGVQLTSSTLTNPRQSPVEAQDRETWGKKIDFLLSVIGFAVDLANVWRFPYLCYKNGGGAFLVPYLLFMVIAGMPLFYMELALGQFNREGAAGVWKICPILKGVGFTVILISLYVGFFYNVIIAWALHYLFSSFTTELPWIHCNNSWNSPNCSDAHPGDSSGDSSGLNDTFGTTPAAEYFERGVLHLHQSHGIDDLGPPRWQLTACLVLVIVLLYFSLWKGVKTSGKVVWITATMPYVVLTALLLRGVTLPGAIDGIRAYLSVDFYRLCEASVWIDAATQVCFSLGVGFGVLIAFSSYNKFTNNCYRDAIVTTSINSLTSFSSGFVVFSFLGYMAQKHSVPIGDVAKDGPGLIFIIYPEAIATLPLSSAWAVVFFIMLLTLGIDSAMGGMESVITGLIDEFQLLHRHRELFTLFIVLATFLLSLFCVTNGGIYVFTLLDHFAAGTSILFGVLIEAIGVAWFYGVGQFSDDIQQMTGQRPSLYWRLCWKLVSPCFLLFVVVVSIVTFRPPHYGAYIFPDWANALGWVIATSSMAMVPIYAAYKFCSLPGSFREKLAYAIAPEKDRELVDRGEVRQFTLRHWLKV

Regarding `Brc1ccccc1-c1nnnn1CCCN1CCC(Cc2ccccc2)CC1`, the inhibition in assay [1], in assay [2] and in assay [3] was greater than 55% each time. Besides, the figures for the half-inhibitory concentration (IC50) in assay [4], in assay [5] and in assay [6] were 5.13 µM, 3.46 µM and greater than 10 µM, respectively.
For `CC(=O)c1cccc(-c2nnnn2CCCN2CCC(Cc3ccccc3)CC2)c1`, the inhibition in assay [1], in assay [2] and in assay [3] was greater than 55% throughout. In addition, the IC50 is 0.54 µM in assay [4], 3 µM in assay [5] and 5.04 µM in assay [6].
Take `Clc1cccc(-c2nnnn2CCCN2CCC(Cc3ccccc3)CC2)c1`: the inhibition in assay [1], in assay [2] and in assay [3] was greater than 55% in each case. Moreover, the IC50 in assay [4] was found to be 1.35 µM; in assay [5], 3.59 µM; in assay [6] it was 5.18 µM.
On to `Clc1cccc(-c2nnnn2CCCN2CCC(Cc3ccccc3)CC2)c1Cl`, for which the inhibition in assay [1], in assay [2] and in assay [3] was greater than 55% in each case. Also, the IC50 in assay [4] is 3.96 µM; in assay [5], 3.45 µM; in assay [6], greater than 10 µM.
In the case of `c1ccc(CC2CCN(CCn3nnnc3-c3cccc4ccccc34)CC2)cc1`, the inhibition in assay [1], in assay [2] and in assay [3] was greater than 55% throughout. Besides, the IC50 in assay [4], in assay [5] and in assay [6] was greater than 10 µM throughout.
In the case of `O=[N+]([O-])c1ccc(-c2nnnn2CCCN2CCC(Cc3ccccc3)CC2)cc1`, the inhibition in assay [1], in assay [2] and in assay [3] was greater than 55% throughout. Besides, the IC50 was 5.25 µM in assay [4], 5.02 µM in assay [5] and greater than 10 µM in assay [6].
`CC(=O)c1cccc(-c2nnnn2CCN2CCC(Cc3ccccc3)CC2)c1`: the inhibition in assay [1], in assay [2] and in assay [3] was greater than 55% throughout. Moreover, the IC50 in assay [4] came out at 4.05 µM; in assay [5], 3.08 µM; in assay [6], 14.6 µM.
As for `Brc1cccc(-c2nnnn2CCCN2CCC(Cc3ccccc3)CC2)c1`, the inhibition in assay [1], in assay [2] and in assay [3] was greater than 55% throughout. In addition, the IC50 is greater than 10 µM in assay [4], 4.34 µM in assay [5] and greater than 10 µM in assay [6].
Consider `Clc1ccccc1-c1nnnn1CCCN1CCC(Cc2ccccc2)CC1`, for which the inhibition in assay [1], in assay [2] and in assay [3] was greater than 55% in each case. Further, the IC50 in assay [4] is 1.32 µM; in assay [5] it was 3.96 µM; in assay [6], 6.55 µM.
Turning to `COc1ccc(-c2nnnn2CCCN2CCC(Cc3ccccc3)CC2)cc1`, the inhibition in assay [1], in assay [2] and in assay [3] was greater than 55% throughout. In addition, the IC50 in assay [4] is 4.05 µM; in assay [5] it was 5.52 µM; in assay [6], greater than 10 µM.
Turning to `c1ccc(CC2CCN(CCCn3nnnc3-c3ccccc3)CC2)cc1`, the inhibition in assay [1], in assay [2] and in assay [3] was greater than 55% in each case. Moreover, the IC50 in assay [4] is 0.88 µM; in assay [5] it was 3.03 µM; in assay [6], 4.02 µM.
Take `c1ccc(CC2CCN(CCCn3nnnc3-c3cccc4ccccc34)CC2)cc1`: the inhibition in assay [1], in assay [2] and in assay [3] was greater than 55% throughout. For the same compound, the IC50 in assay [4] was 0.31 µM; in assay [5], 2.51 µM; in assay [6] it was 6 µM.
For the compound `FC(F)(F)c1cccc(-c2nnnn2CCCN2CCC(Cc3ccccc3)CC2)c1`, the inhibition in assay [1], in assay [2] and in assay [3] was greater than 55% throughout. In addition, the IC50 stood at 8.81 µM in assay [4], 5.1 µM in assay [5] and 3.74 µM in assay [6].
As to `Fc1ccc(-c2nnnn2CCCN2CCC(Cc3ccccc3)CC2)cc1`, the inhibition in assay [1], in assay [2] and in assay [3] was greater than 55% throughout. Besides, the IC50 was 2 µM in assay [4], 2.28 µM in assay [5] and 3.29 µM in assay [6].
For the compound `Clc1ccc(-c2nnnn2CCCN2CCC(Cc3ccccc3)CC2)cc1`, the inhibition in assay [1], in assay [2] and in assay [3] was greater than 55% in each case. In addition, the IC50 in assay [4] stood at 3.13 µM; in assay [5], 2.58 µM; in assay [6], 8.32 µM.
As to `O=[N+]([O-])c1ccc(-c2nnnn2CCN2CCC(Cc3ccccc3)CC2)cc1`, the inhibition in assay [1], in assay [2] and in assay [3] was greater than 55% in each case. Further, the IC50 in assay [4] amounted to 1.24 µM; in assay [5], 1.35 µM; in assay [6] it was 1.98 µM.
